pIC50: −log10 of the molar value. Calls of active or inactive are those of the source. No cut-off for these calls is given here.
Legend:
12Z [1] = experiment: Induction of anchorage-dependent cell death in human 12Z cells assessed as increase in caspase3/7 level at 100 nM after 24 hrs by caspase-Glo 3/7 assay; type: functional, cell-based
Procedure, shortened: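 The Caspase-Glo 3/7 assay was run in suspension. siRNA-transfected 12Z cells (48 hr), drug-treated for 24 hr, were seeded at 10,000 cells/well on cell-repellent plates in serum-free DMEM/F12 with A-485 or vehicle. After 24 hr, Caspase-Glo reagent was added 1:1 and incubated 1 hr at 37°C before reading luminescence.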

[2] = Cytotoxicity against human 12Z cells assessed as reduction in cell viability after 6 days by crystal violet staining based assay; type: toxicity
Procedure, shortened: (§1)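 12Z cells seeded at 100 cells/well and, after 24 h, treated with A-485 from 10 nM to 100 μM. After 6 days, colonies stained with crystal violet and counted.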

12Z [3] = experiment: Growth inhibition of human 12Z cells transfected with shARID1A assessed as reduction in cell viability at 0.01 to 100 uM after 72 hrs by crystal violet staining fluorescence assay; type: functional, cell-based; conditions: dose 0.01-100 µM
[4] = target: Histone acetyltransferase p300 (Homo sapiens) (UniProt Q09472); experiment: Inhibition of P300 in human 12Z cells assessed as reduction in H3K27ac expression at 316 nM for 24 hrs by western blot analysis; type: cell-based
Procedure, shortened: (§2)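 Histones were acid-extracted from A-485-treated 12Z cells with 0.2 N HCl in the presence of sodium butyrate. Extracts were run on a 15% SDS-PAGE gel and blotted with H3K27ac (1:1,000) and total H3 (1:2,000) antibodies, with IRDye 800CW secondary and fluorescence imaging.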

[5] = target: Histone acetyltransferase p300 (Homo sapiens) (UniProt Q09472); experiment: Inhibition of P300 in human 12Z cells transfected with shARID1A assessed as decrease in SERPINE1 RNA expression at 100 nM for 24 hrs by Western blot analysis; type: cell-based
12Z [6] = experiment: Induction of cell death in human 12Z cells transfected with shARID1A assessed as increase in ratio of dead to live cells at 100 nM after 16 hrs by Matrigel based analysis; type: functional
Procedure, shortened: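 12Z cells were siRNA-transfected and drug-treated 24 h post-transfection. At 48 h, 10,000 cells in 0.3 mg/mL Matrigel were seeded on Matrigel-coated wells in serum-free medium with 100 nM A-485 or vehicle.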

[7] = Cytotoxicity against human 12Z cells transfected with control shRNA assessed as reduction in cell viability after 6 days by crystal violet staining based assay; type: toxicity; procedure, shortened: as §1
[8] = target: Histone acetyltransferase p300 (Homo sapiens) (UniProt Q09472); experiment: Inhibition of P300 in human 12Z cells transfected with shARID1A assessed as affected in H3K27ac expression at 1 uM for 24 hrs by CUT and run analysis; type: cell-based
[9] = Cytotoxicity against human 12Z cells transfected with shARID1A assessed as reduction in cell viability after 6 days by crystal violet staining based assay; type: functional; conditions: 144 h; procedure, shortened: as §1
[10] = Cytotoxicity against human 12Z cells assessed as reduction in cell viability after 72 hrs at 0.01 to 100 uM by calcein-AM stainig based fluorescence assay; type: toxicity; conditions: dose 0.01-100 µM
Procedure, shortened: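 12Z cells seeded at 4,000 cells/well, transfected 24 h later, then drug-treated 24 h after transfection for 48–72 hr. Viable cells were read after 1 h with 2 μg/mL calcein-AM as fluorescence.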

[11] = target: Histone acetyltransferase p300 (Homo sapiens) (UniProt Q09472); experiment: Inhibition of P300 in human 12Z cells assessed as reduction in H3K27ac expression at 0.01 to 100 uM for 24 hrs by western blot analysis; type: cell-based; conditions: dose 0.01-100 µM; procedure, shortened: as §2
[12] = Cytotoxicity against human 12Z cells transfected with control shRNA assessed as reduction in cell viability at 0.01 to 100 uM after 72 hrs by crystal violet staining fluorescence assay; type: toxicity, cell-based; conditions: dose 0.01-100 µM
12Z [13] = experiment: Inhibition of cell invasion in human 12Z cells transfected with shARID1A at 10 to 100 nM after 24 hrs by transwell invasion assay; type: functional, cell-based; conditions: dose 10-100 nM
Procedure, shortened: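 12Z cells were siRNA-transfected and drug added 24 h later. At 48 h, 30,000 cells in 0.3 mg/mL Matrigel were seeded on Matrigel-coated 8 μm transwells, with serum-free medium on top and 5% FBS medium below, drug in both chambers. After 16 hr, cells were stained with calcein-AM, unmigrated cells were removed, and five fields/well were imaged and counted.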

12Z [14] = experiment: Inhibition of cell migration in human 12Z cells transfected with shARID1A at 31 to 316 nM after 24 hrs by Matrigel based analysis; type: functional; conditions: dose 31-316 nM, in the assay text read “culture-insert gap assay” for “Matrigel based analysis”
Procedure, shortened: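 12Z cells (4,000/well) in 4-well culture inserts were transduced with control or shARID1A lentivirus (MOI 100). Serum-free medium with drug or vehicle was added after 24 hr, and inserts were removed at 16 hr. Front distances at 16 points were imaged at 0 and 24 hr, and migration was taken as the 0 h minus 24 h mean distance.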

[15] = target: Histone acetyltransferase p300 (Homo sapiens) (UniProt Q09472); experiment: Inhibition of P300 in human 12Z cells transfected with shARID1A assessed as decrease in SERPINE1 RNA expression at 100 nM by RNA-seq analysis; type: cell-based

Sequence of Histone acetyltransferase p300 (Homo sapiens) (Q09472 whole entry): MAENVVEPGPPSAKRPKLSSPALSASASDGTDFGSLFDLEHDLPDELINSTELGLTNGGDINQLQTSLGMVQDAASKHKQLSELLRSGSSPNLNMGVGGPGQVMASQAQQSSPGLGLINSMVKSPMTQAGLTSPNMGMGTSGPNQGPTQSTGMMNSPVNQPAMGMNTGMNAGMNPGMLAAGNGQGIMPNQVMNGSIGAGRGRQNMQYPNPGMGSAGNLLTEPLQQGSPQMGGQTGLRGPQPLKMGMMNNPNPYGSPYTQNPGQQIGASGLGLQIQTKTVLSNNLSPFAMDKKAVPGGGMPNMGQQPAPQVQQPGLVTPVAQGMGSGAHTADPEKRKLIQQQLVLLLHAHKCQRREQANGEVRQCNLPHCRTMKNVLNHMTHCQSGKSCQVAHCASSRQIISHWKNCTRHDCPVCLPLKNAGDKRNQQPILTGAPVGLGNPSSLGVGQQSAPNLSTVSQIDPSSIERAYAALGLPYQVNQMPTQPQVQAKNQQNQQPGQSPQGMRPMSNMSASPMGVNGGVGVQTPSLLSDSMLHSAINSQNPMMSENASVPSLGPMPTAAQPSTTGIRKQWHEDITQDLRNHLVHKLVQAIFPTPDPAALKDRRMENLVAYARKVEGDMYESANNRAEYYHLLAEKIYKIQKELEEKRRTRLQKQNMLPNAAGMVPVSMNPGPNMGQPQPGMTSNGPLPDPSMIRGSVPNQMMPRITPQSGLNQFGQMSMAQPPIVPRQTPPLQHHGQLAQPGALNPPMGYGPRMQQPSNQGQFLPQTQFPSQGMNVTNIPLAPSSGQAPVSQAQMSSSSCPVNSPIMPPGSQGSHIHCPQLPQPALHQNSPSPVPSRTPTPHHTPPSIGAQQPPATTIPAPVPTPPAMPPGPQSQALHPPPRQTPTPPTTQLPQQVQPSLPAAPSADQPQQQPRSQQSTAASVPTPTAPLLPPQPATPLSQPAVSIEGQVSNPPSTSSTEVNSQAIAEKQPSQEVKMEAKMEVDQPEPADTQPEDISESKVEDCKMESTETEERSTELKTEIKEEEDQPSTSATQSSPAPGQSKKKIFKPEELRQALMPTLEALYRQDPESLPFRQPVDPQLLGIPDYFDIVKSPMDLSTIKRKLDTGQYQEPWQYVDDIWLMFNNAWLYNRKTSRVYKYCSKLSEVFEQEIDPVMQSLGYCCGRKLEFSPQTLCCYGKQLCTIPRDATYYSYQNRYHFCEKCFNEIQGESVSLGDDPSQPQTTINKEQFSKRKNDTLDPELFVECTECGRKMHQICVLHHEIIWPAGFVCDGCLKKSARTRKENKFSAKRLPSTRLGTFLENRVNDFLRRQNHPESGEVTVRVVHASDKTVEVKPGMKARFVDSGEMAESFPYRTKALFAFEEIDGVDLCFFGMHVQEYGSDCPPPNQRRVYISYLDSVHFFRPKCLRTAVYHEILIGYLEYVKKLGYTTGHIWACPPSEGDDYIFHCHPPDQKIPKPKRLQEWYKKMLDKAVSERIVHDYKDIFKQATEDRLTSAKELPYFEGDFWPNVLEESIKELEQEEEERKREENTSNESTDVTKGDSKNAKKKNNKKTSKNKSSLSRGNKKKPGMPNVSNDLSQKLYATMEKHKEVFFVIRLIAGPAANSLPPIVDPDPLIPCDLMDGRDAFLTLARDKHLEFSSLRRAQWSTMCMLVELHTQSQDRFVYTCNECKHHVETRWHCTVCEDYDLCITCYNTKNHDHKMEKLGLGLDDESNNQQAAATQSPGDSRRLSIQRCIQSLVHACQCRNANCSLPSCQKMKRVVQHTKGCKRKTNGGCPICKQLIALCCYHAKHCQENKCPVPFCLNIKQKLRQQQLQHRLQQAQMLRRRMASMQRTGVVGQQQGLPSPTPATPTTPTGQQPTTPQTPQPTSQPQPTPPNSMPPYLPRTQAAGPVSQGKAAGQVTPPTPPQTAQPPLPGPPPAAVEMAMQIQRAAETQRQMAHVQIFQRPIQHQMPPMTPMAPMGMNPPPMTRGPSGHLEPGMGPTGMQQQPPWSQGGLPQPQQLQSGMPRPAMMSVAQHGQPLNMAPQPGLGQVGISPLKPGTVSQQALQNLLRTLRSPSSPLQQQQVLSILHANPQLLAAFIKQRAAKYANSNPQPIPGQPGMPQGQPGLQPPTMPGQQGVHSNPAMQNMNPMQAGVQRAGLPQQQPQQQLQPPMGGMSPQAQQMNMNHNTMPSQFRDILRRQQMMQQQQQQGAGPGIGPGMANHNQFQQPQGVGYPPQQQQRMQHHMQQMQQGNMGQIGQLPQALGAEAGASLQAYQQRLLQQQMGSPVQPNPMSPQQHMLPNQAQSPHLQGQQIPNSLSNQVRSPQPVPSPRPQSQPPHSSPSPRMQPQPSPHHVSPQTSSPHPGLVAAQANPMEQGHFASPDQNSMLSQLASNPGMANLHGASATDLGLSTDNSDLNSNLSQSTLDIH

inhibition [4]: Active
inhibition [5]: Active
inhibition [8]: Active
inhibition [11]: Active
inhibition [15]: Active
SMILES: CNC(=O)Nc1ccc2c(c1)CC[C@@]21OC(=O)N(CC(=O)N(Cc2ccc(F)cc2)[C@@H](C)C(F)(F)F)C1=O [A-485]
Activity (12Z [1]): Active
IC50 at 6 days [2]: 3.32 µM
growth inhibition (GI) (12Z [3]): Active
Activity (12Z [6]): Active
IC50 at 6 days [7]: 3.61 µM
pIC50 [9]: 5.27
Activity [10]: Toxic
Activity [12]: Toxic
inhibition (12Z [13]): Active
inhibition (12Z [14]): Active

From ChEMBL document CHEMBL5712919, “ARID1A Mutations Promote P300-Dependent Endometrial Invasion through Super-Enhancer Hyperacetylation” (Cell Rep, 2020)
